In ChEMBL document CHEMBL1122229, “alpha-adrenoreceptor reagents. 1. Synthesis of some 1,4-benzodioxans as selective presynaptic alpha 2-adrenoreceptor antagonists and potential antidepressants” (J Med Chem, 1983):
Activity calls are given as the source filed them. No cut-off for these calls is given here.

Legend:
[1] = molecular target: T1, Adrenergic receptor alpha-1 (Rattus norvegicus) (UniProt P15823+P23944+P43140); experiment: In vitro postsynaptic agonist potency at alpha-1 adrenergic receptor in rat anococcygeus muscle relative to phenylephrine; IA means inactive.; format: functional, tissue-based
How it was run: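 Rat anococcygeus muscle (male Sprague–Dawley rats, 200–250 g) suspended at 0.5 g initial tension in a 50-mL organ bath. […] Standard dose-response curves were run before and after the analogue's curve.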

[2] = molecular target: T1, Adrenergic receptor alpha-1 (Rattus norvegicus); experiment: Ratio of presynaptic antagonist potency to postsynaptic antagonist potency; format: functional
[3] = molecular target: T2, Adrenergic receptor alpha-2 (Rattus norvegicus) (UniProt P22086+P19328+P22909); experiment: In vitro presynaptic agonist potency at alpha-2 adrenergic receptor in rat or mouse vas deferens relative to clonidine; IA means inactive; format: functional, tissue-based
How it was run: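 Field-stimulated rat or mouse vas deferens (Krebs, 30 °C, 95% O2/5% CO2, 3-ms pulses at 0.1 Hz) with isometric twitch recording. […] Standard dose-response curves were run before and after the analogue's curve.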

[4] = molecular target: T2, Adrenergic receptor alpha-2 (Rattus norvegicus); experiment: In vitro presynaptic antagonist potency at alpha-2 adrenergic receptor in rat or mouse vas deferens relative to compound 5 (RX781094); format: functional, tissue-based
How it was run: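 Prostatic halves of rat vas deferens (male Sprague–Dawley rats, 200–250 g; Krebs, 30 °C, 95% O2/5% CO2; 3-ms, 40 V, 0.1 Hz field pulses) or mouse vas deferens (Mg-free Krebs, 30 °C; 3-ms pulses, 0.1 Hz, 100–140 V) were used, with isometric twitch recording. […] The concentration giving 50% reversal was compared with the RX781094 standard in the same tissue.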

[5] = molecular target: T1, Adrenergic receptor alpha-1 (Rattus norvegicus); experiment: In vitro postsynaptic antagonist potency at alpha-1 adrenergic receptor in rat anococcygeus relative to compound 5 (RX781094); format: functional
[6] = molecular target: T1, Adrenergic receptor alpha-1 (Rattus norvegicus); experiment: In vitro postsynaptic antagonist potency at alpha-1 adrenergic receptor in rat anococcygeus relative to compound 5 (RX781094); IA means compound is inactive.; format: functional
[7] = system: Alpha-2 adrenergic receptor (Rattus norvegicus); experiment: In vitro presynaptic antagonist potency at alpha-2 adrenergic receptor in rat or mouse vas deferens; IA means compound is inactive.
[8] = molecular target: T2, Adrenergic receptor alpha-2 (Rattus norvegicus); experiment: In vitro presynaptic agonist potency at alpha-2 adrenergic receptor in rat or mouse vas deferens relative to clonidine; format: functional, tissue-based
How it was run: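 Field-stimulated rat or mouse vas deferens under 0.5 g tension, at 0.1 Hz with 3-ms pulses, 30 °C, gassed with 95% O2/5% CO2. Contractions were recorded isometrically. Standard dose-response curves were run before and after each analogue curve. Potency was expressed relative to the standard in the same experiment.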

[9] = system: Alpha-2 adrenergic receptor (Rattus norvegicus); experiment: In vitro presynaptic agonist potency at alpha-2 adrenergic receptor in rat or mouse vas deferens relative to clonidine; Inactive
[10] = In vitro antagonism at Alpha-2 adrenergic receptor in rat or mouse vas deferens relative to RX781094.; format: functional
How it was run: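 Prostatic half of vas deferens from male Sprague–Dawley rats (200–250 g; Krebs, 30 °C, 95% O2/5% CO2, 0.1 Hz, 3-ms, 40 V) or from mice (magnesium-free Krebs, 100–140 V). Tension 0.5 g; isometric twitch recording. […] The concentration giving 50% reversal of the inhibition was compared with standard 5 in the same tissue.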

[11] = molecular target: T1, Adrenergic receptor alpha-1 (Rattus norvegicus); experiment: In vitro postsynaptic antagonist potency at alpha-1 adrenergic receptor in rat anococcygeus relative to compound 5 (RX781094); AG means compound is agonist.; format: functional; settings: filed as agonist
[12] = molecular target: T1, Adrenergic receptor alpha-1 (Rattus norvegicus); experiment: In vitro postsynaptic agonist potency at alpha-1 adrenergic receptor in rat anococcygeus muscle relative to phenylephrine; format: functional, tissue-based
[13] = molecular target: T1, Adrenergic receptor alpha-1 (Rattus norvegicus); experiment: In vitro postsynaptic antagonist potency at alpha-1 adrenergic receptor in rat anococcygeus.; format: functional

## N=C(NCCc1ccccc1)C1COc2ccccc2O1 (centres undefined)
[1]
  Agonist potency: inactive
[2]
  Selectivity: 0.01
[3]
  Agonist potency: inactive
[4]
  Antagonist potency: 0.0003
[5]
  Antagonist potency: 0.03

## c1ccc2c(c1)OCC(c1nn[nH]n1)O2 (centres undefined)
[1]
  Agonist potency: inactive
[3]
  Agonist potency: inactive
[6]
  Antagonist potency: inactive
[7]
  Antagonist potency: inactive

## c1ccc2c(c1)OCC(Cc1ncc[nH]1)O2 (centres undefined)
[1]
  Agonist potency: inactive
[2]
  Selectivity: 0.016
[3]
  Agonist potency: inactive
[4]
  Antagonist potency: 0.004
[5]
  Antagonist potency: 0.25

## c1ccc2c(c1)OCC(C1=NCCCN1)O2 (centres undefined)
[1]
  Agonist potency: inactive
[2]
  Selectivity: 0.1
[3]
  Agonist potency: inactive
[4]
  Antagonist potency: 0.01
[5]
  Antagonist potency: 0.1

## COc1cccc(OC)c1OCC/N=C(\N)C1COc2ccccc2O1 (centres undefined)
[1]
  Agonist potency: inactive
[2]
  Selectivity: 0.01
[4]
  Antagonist potency: 0.001
[5]
  Antagonist potency: 0.1
[8]
  Agonist potency: 0.0001

## Clc1cc2c(cc1Cl)OC(C1=NCCN1)CO2 (centres undefined)
[1]
  Agonist potency: inactive
[9]
  Agonist potency: inactive
[2]
  Selectivity: 0.01
[4]
  Antagonist potency: 0.003
[5]
  Antagonist potency: 0.3

## Fc1ccc2c(c1)OCC(C1=NCCN1)O2 (centres undefined)
[1]
  Agonist potency: inactive
[9]
  Agonist potency: inactive
[2]
  Selectivity: 0.1
[10]
  Antagonist potency: 0.01
[5]
  Antagonist potency: 0.1

## Oc1ccc2c(c1)OC(C1=NCCN1)CO2 (centres undefined)
[10]
  Antagonist potency: 0.036
[11]
  Antagonist potency: Agonist
[12]
  Agonist potency: 1.1
[8]
  Agonist potency: 0.15

## c1ccc2c(c1)OCC(C1=NCCS1)O2 (centres undefined)
[1]
  Agonist potency: inactive
[3]
  Agonist potency: inactive
[6]
  Antagonist potency: inactive
[7]
  Antagonist potency: inactive

## NC(=NO)C1COc2ccccc2O1 (centres undefined)
[3]
  Agonist potency: inactive
[13]
  Antagonist potency: 0.01

## N=C(NN1CCOCC1)C1COc2ccccc2O1 (centres undefined)
[1]
  Agonist potency: inactive
[3]
  Agonist potency: inactive
[6]
  Antagonist potency: inactive
[7]
  Antagonist potency: inactive

## N=C(N)C1COc2ccccc2O1 (centres undefined)
[3]
  Agonist potency: inactive
[4]
  Antagonist potency: 0.01
[12]
  Agonist potency: 0.05

## COCC/N=C(\N)C1COc2ccccc2O1 (centres undefined)
[1]
  Agonist potency: inactive
[3]
  Agonist potency: inactive
[5]
  Antagonist potency: 0.1
[7]
  Antagonist potency: inactive

## c1ccc2c(c1)OCC(Cn1ccnc1)O2 (centres undefined)
[1]
  Agonist potency: inactive
[3]
  Agonist potency: inactive
[4]
  Antagonist potency: 0.013
[5]
  Antagonist potency: < 0.023

## c1ccc2cc3c(cc2c1)OCC(C1=NCCN1)O3 (centres undefined)
[1]
  Agonist potency: inactive
[2]
  Selectivity: 0.1
[3]
  Agonist potency: inactive
[4]
  Antagonist potency: 0.001
[5]
  Antagonist potency: 0.01

## Nc1nc(N)nc(C2COc3ccccc3O2)n1 (centres undefined)
[1]
  Agonist potency: inactive
[9]
  Agonist potency: inactive
[6]
  Antagonist potency: inactive
[7]
  Antagonist potency: inactive

## Cc1ccc(C)c2c1OCC(C1=NCCN1)O2 (centres undefined)
[10]
  Antagonist potency: 0.005
[11]
  Antagonist potency: Agonist
[12]
  Agonist potency: 2.5
[8]
  Agonist potency: 0.19

## CC1CN=C(C2COc3ccccc3O2)N1 (centres undefined)
[1]
  Agonist potency: inactive
[2]
  Selectivity: 0.003
[3]
  Agonist potency: inactive
[4]
  Antagonist potency: 0.003
[5]
  Antagonist potency: 1

## COc1cccc2c1OC(C1=NCCN1)CO2 (centres undefined)
[1]
  Agonist potency: inactive
[2]
  Selectivity: 0.14
[10]
  Antagonist potency: 0.12
[3]
  Agonist potency: inactive
[5]
  Antagonist potency: 0.9

## Clc1ccc(Cl)c2c1OCC(C1=NCCN1)O2 (centres undefined)
[4]
  Antagonist potency: 0.26
[11]
  Antagonist potency: Agonist
[12]
  Agonist potency: 0.55
[8]
  Agonist potency: 0.02

## O=[N+]([O-])c1cccc2c1OC(C1=NCCN1)CO2 (centres undefined)
[1]
  Agonist potency: inactive
[2]
  Selectivity: 0.22
[10]
  Antagonist potency: 0.02
[3]
  Agonist potency: inactive
[5]
  Antagonist potency: 0.09

## Brc1ccc2c(c1)OCC(C1=NCCN1)O2 (centres undefined)
[9]
  Agonist potency: inactive
[10]
  Antagonist potency: 0.01
[6]
  Antagonist potency: inactive
[12]
  Agonist potency: 0.05

## CC1(C)CN=C(C2COc3ccccc3O2)N1 (centres undefined)
[1]
  Agonist potency: inactive
[2]
  Selectivity: 0.01
[3]
  Agonist potency: inactive
[4]
  Antagonist potency: 0.0001
[5]
  Antagonist potency: 0.01

## CN1CCN=C1C1COc2ccccc2O1 (centres undefined)
[1]
  Agonist potency: inactive
[2]
  Selectivity: 0.003
[3]
  Agonist potency: inactive
[4]
  Antagonist potency: 0.0003
[5]
  Antagonist potency: 0.1

## N/C(=N\CCCO)C1COc2ccccc2O1 (centres undefined)
[1]
  Agonist potency: inactive
[3]
  Agonist potency: inactive
[4]
  Antagonist potency: < 0.001
[5]
  Antagonist potency: 0.024

## c1ccc2c(c1)OCC(c1nc3ccccc3[nH]1)O2 (centres undefined)
[1]
  Agonist potency: inactive
[3]
  Agonist potency: inactive
[4]
  Antagonist potency: 0.0003
[5]
  Antagonist potency: < 0.02

## c1ccc2c(c1)OCC(CC1=NCCN1)O2 (centres undefined)
[1]
  Agonist potency: inactive
[2]
  Selectivity: 0.33
[3]
  Agonist potency: inactive
[4]
  Antagonist potency: 0.045
[5]
  Antagonist potency: 0.14

## Oc1ccc2c(c1)OCC(C1=NCCN1)O2 (centres undefined)
[10]
  Antagonist potency: 0.017
[11]
  Antagonist potency: Agonist
[12]
  Agonist potency: 0.55
[8]
  Agonist potency: 0.015

## COc1ccc2c(c1)OCC(C1=NCCN1)O2 (centres undefined)
[10]
  Antagonist potency: 0.006
[3]
  Agonist potency: inactive
[12]
  Agonist potency: 0.005

## Nc1noc(CC2COc3ccccc3O2)n1 (centres undefined)
[1]
  Agonist potency: inactive
[3]
  Agonist potency: inactive
[4]
  Antagonist potency: < 0.0003
[5]
  Antagonist potency: < 0.023

## Oc1cccc2c1OCC(C1=NCCN1)O2 (centres undefined)
[9]
  Agonist potency: inactive
[10]
  Antagonist potency: 0.018
[11]
  Antagonist potency: Agonist
[12]
  Agonist potency: 0.017

## Cc1cccc2c1OC(C1=NCCN1)CO2 (centres undefined)
[4]
  Antagonist potency: 0.5
[11]
  Antagonist potency: Agonist
[12]
  Agonist potency: 2.1
[8]
  Agonist potency: 0.01

## Clc1cccc2c1OC(C1=NCCN1)CO2 (centres undefined)
[10]
  Antagonist potency: 0.49
[11]
  Antagonist potency: Agonist
[12]
  Agonist potency: 0.4
[8]
  Agonist potency: 0.67

## CC(C)(C)c1ccc2c(c1)OCC(C1=NCCN1)O2 (centres undefined)
[1]
  Agonist potency: inactive
[2]
  Selectivity: 0.1
[3]
  Agonist potency: inactive
[4]
  Antagonist potency: 0.01
[5]
  Antagonist potency: 0.1

## CCCC/N=C(\NCCCC)C1COc2ccccc2O1 (centres undefined)
[1]
  Agonist potency: inactive
[2]
  Selectivity: 0.01
[3]
  Agonist potency: inactive
[4]
  Antagonist potency: 0.001
[5]
  Antagonist potency: 0.1

## Oc1cccc2c1OC(C1=NCCN1)CO2 (centres undefined)
[1]
  Agonist potency: inactive
[2]
  Selectivity: 0.2
[10]
  Antagonist potency: 0.04
[3]
  Agonist potency: inactive
[5]
  Antagonist potency: 0.2

## O=[N+]([O-])c1ccc2c(c1)OCC(C1=NCCN1)O2 (centres undefined)
[1]
  Agonist potency: inactive
[10]
  Antagonist potency: <0.0003
[3]
  Agonist potency: inactive
[5]
  Antagonist potency: < 0.02

## Cc1cc2c(cc1C)OC(C1=NCCN1)CO2 (centres undefined)
[1]
  Agonist potency: inactive
[9]
  Agonist potency: inactive
[2]
  Selectivity: 0.1
[10]
  Antagonist potency: 0.06
[5]
  Antagonist potency: 0.64

## N=C(C1COc2ccccc2O1)N1CCCCC1 (centres undefined)
[1]
  Agonist potency: inactive
[2]
  Selectivity: 0.01
[3]
  Agonist potency: inactive
[4]
  Antagonist potency: 0.0001
[5]
  Antagonist potency: 0.01

## c1ccc2c(c1)OCC(c1ncc[nH]1)O2 (centres undefined)
[1]
  Agonist potency: inactive
[2]
  Selectivity: 0.1
[3]
  Agonist potency: inactive
[4]
  Antagonist potency: 0.001
[5]
  Antagonist potency: 0.01

## COc1ccc2c(c1)OC(C1=NCCN1)CO2 (centres undefined)
[1]
  Agonist potency: inactive
[2]
  Selectivity: 0.09
[10]
  Antagonist potency: 0.02
[3]
  Agonist potency: inactive
[5]
  Antagonist potency: 0.225

## Clc1ccc2c(c1)OCC(C1=NCCN1)O2 (centres undefined)
[9]
  Agonist potency: inactive
[2]
  Selectivity: 0.01
[10]
  Antagonist potency: 0.01
[5]
  Antagonist potency: 1
[12]
  Agonist potency: 0.005

## COc1cccc2c1OCC(C1=NCCN1)O2 (centres undefined)
[10]
  Antagonist potency: 0.001
[3]
  Agonist potency: inactive
[6]
  Antagonist potency: inactive
[12]
  Agonist potency: 5
